Activity calls are given as the source filed them. The calls are words filed in the database; no cut-off is given here.
System: HEK293
Experiment: Cytotoxicity against human HEK293 cells expressing human SERT assessed as decrease in cell viability after 48 hrs neutral red dye assay
Type: functional, cell-based
Conditions: HEK293, 48 h
Summary of the method: (§1)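 5x10^4 cells/well grown to sub-confluence (24-36 h), then exposed to compound 48 h. Neutral red dye 3+1 h, solubilised in 50% ethanol/1% acetic acid, absorbance 540 nm (690 nm background). Viability as percent of vehicle-treated cells; pEC50 by non-linear sigmoidal regression over 4 concentrations, triplicate on two independent days. Controls 30 mM sodium azide, 2% Triton-X. HEK293-hSERT cells kept in Geneticin, used up to 30 passages.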
`CSc1ccc(CC(Cc2ccc(SC)cc2)NC(C)=O)cc1` showed an EC50 of 39.8 µM.
In the case of `CSc1ccc(CC(N)Cc2ccc(SC)cc2)cc1`, the EC50 is reported as 31.6 µM.
`O=[N+]([O-])/C(=C\c1ccc2c(c1)OCO2)Cc1ccc2c(c1)OCO2` showed an EC50 of 12.6 µM.
Molecule `CC(=O)NC(Cc1ccc2c(c1)OCO2)Cc1ccc2c(c1)OCO2` has an EC50 greater than 10000 µM.
For `CNC(C)Cc1ccc2c(c1)OCO2` (configuration not stated) [MIDOMAFETAMINE], the EC50 was 501 µM.

System: MUTU-I
Experiment: Induction of apoptosis in human chemosensitive MUTU-I cells assessed as caspase 3/7 activation at 10 uM after 4 hrs
Type: functional, cell-based
Conditions: not given
With `O=[N+]([O-])/C(=C\c1ccc2c(c1)OCO2)Cc1ccc2c(c1)OCO2` the Activity was “Active”.

Biological target: T1, Sodium-dependent serotonin transporter (Homo sapiens, UniProt P31645)
Conditions: HEK293, at 1 µM
Target sequence in this assay (P31645 whole entry, looked up): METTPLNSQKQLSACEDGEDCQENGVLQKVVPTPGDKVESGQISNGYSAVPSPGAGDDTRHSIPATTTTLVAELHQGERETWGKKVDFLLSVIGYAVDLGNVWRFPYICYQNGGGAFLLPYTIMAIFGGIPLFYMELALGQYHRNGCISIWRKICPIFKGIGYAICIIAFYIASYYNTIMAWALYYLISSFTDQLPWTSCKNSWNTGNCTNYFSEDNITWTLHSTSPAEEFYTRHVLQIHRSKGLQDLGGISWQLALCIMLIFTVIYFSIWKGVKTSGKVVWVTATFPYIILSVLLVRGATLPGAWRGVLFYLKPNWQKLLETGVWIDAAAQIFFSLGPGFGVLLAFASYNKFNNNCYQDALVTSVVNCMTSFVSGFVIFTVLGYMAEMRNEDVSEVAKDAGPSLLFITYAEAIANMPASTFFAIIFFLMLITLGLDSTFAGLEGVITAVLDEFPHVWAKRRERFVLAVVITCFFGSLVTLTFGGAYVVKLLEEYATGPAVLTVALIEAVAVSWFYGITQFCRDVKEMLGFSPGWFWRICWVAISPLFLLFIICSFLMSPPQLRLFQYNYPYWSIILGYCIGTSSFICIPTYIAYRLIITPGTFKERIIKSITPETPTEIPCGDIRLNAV
Work on `CSc1ccc(CC(Cc2ccc(SC)cc2)NC(C)=O)cc1` yielded an inhibition of 0%.
With `CSc1ccc(CC(N)Cc2ccc(SC)cc2)cc1` the inhibition was 50%.
In the case of `O=[N+]([O-])/C(=C\c1ccc2c(c1)OCO2)Cc1ccc2c(c1)OCO2`, the inhibition is reported as 15%.

Biological target: T2, Tyrosine-protein phosphatase non-receptor type 1 (Homo sapiens) (UniProt P18031)
T2 sequence (whole entry): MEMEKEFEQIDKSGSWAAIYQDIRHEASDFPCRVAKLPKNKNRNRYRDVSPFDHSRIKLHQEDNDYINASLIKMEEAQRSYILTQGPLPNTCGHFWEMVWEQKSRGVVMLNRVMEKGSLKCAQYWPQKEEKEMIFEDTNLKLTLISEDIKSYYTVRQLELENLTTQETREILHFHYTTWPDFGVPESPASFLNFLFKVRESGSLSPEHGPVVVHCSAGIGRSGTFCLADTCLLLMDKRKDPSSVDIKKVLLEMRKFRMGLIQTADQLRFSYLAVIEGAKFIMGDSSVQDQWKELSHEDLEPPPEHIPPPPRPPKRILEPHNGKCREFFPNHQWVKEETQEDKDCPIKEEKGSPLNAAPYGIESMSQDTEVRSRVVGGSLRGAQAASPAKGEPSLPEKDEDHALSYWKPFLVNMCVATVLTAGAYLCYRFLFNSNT
Experiment: Inhibition of human recombinant PTP1B in chemosensitive MUTU-I cells after 30 mins
Type: cell-based
Conditions: not given
Summary of the method: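 Recombinant PTP1B expressed in E. coli, incubated with compound and a phosphopeptide substrate for 30 min at 30 °C. Released phosphate detected by malachite green at 620 nm and quantified against a phosphate standard curve. Suramin as positive control.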
For `O=[N+]([O-])/C(=C\c1ccc2c(c1)OCO2)Cc1ccc2c(c1)OCO2`, the inhibition was “inactive”.

Biological target: T1, Sodium-dependent serotonin transporter
Conditions: HEK293, at 100 µM
Target sequence in this assay (P31645 whole entry, looked up): as the sequence (P31645 whole entry, looked up) above
Work on `CSc1ccc(CC(Cc2ccc(SC)cc2)NC(C)=O)cc1` yielded an inhibition of 28%.
`CSc1ccc(CC(N)Cc2ccc(SC)cc2)cc1` showed an inhibition of 98%.
In the case of `O=[N+]([O-])/C(=C\c1ccc2c(c1)OCO2)Cc1ccc2c(c1)OCO2`, the inhibition is reported as 36%.

System: SH-SY5Y
Experiment: Cytotoxicity against human SH-SY5Y cells expressing human SERT assessed as decrease in cell viability after 48 hrs neutral red dye assay
Type: functional, cell-based
Conditions: not given
In the case of `CSc1ccc(CC(Cc2ccc(SC)cc2)NC(C)=O)cc1`, the EC50 is reported as 3980 µM.
`CSc1ccc(CC(N)Cc2ccc(SC)cc2)cc1` gave an EC50 of 20 µM.
Molecule `O=[N+]([O-])/C(=C\c1ccc2c(c1)OCO2)Cc1ccc2c(c1)OCO2` has an EC50 of 15.8 µM.
With `CC(=O)NC(Cc1ccc2c(c1)OCO2)Cc1ccc2c(c1)OCO2` the EC50 was greater than 10000 µM.
Work on `CNC(C)Cc1ccc2c(c1)OCO2` (configuration not stated) [MIDOMAFETAMINE] yielded an EC50 greater than 10000 µM.

Biological target: Tubulin (Homo sapiens) (UniProt P68371+Q9H4B7+P0DPH7+P68366+Q13509+Q71U36+P04350+Q3ZCM7+P07437+P68363+Q9BQE3+Q6PEY2+Q13885+Q9BVA1+Q9BUF5)
Experiment: Inhibition of tubulin polymerisation in human chemosensitive MUTU-I cells after 30 mins
Type: cell-based
Conditions: not given
For `O=[N+]([O-])/C(=C\c1ccc2c(c1)OCO2)Cc1ccc2c(c1)OCO2`, the inhibition was “inactive”.

System: PBMC
Experiment: Cytotoxicity against human PBMC cells assessed as decrease in cell viability 10 or 50 uM after 24 hrs Alamar blue assay
Type: cell-based
Conditions: not given
Summary of the method: (§2)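 1-5x10^4 cells/200 µl given 10 or 50 µM for 24 h (MUTU-I, MDA-MB231, PBMC) or […]. Alamar Blue at 37 °C in the dark 4-6 h, then fluorescence read with 544/590 nm. Media-only background subtracted; untreated cells set as 100% viability. Mean of six points (triplicate, two independent days). PBMCs from a healthy donor, isolated by ficoll density separation.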
In the case of `CSc1ccc(CC(N)Cc2ccc(SC)cc2)cc1`, the Activity is reported as “Toxic”.

System: SH-SY5Y
Experiment: Antiproliferative activity against human SH-SY5Y cells after 24 hrs Alamar blue assay
Type: functional, cell-based
Conditions: not given
Summary of the method: (§3)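 Alamar Blue viability: 1-5x10^4 cells/well treated 24 h, then Alamar Blue (pre-warmed) 4-6 h at 37 °C in the dark. Fluorescence read at 590 nm (excitation 544 nm), background of medium plus dye subtracted, untreated cells = 100% viability. Miconazole 10 µM as cell-death control. Range 1 µM-1 mM, triplicate on two independent days. pEC50 from non-linear sigmoidal regression.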
Work on `CSc1ccc(CC(Cc2ccc(SC)cc2)NC(C)=O)cc1` yielded an EC50 of 15800 µM.
`CSc1ccc(CC(N)Cc2ccc(SC)cc2)cc1` gave an EC50 of 12.6 µM.
For `O=[N+]([O-])/C(=C\c1ccc2c(c1)OCO2)Cc1ccc2c(c1)OCO2`, the EC50 was 31.6 µM.

System: MUTU-I
Experiment: Induction of apoptosis in human chemosensitive MUTU-I cells assessed as chromatin condensation and membrane bledding at 10 uM after 4 hrs
Type: functional, cell-based
Conditions: not given
Summary of the method: (§4)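 Cells at 3x10^5 cells/mL exposed for 4 h or 8 h. 150 µl aliquots were cytocentrifuged onto slides (500 ×g, 2 min), air-dried, methanol-fixed, and stained with eosin Y and methylene blue. Morphology was examined by light microscopy at 60x.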
For `O=[N+]([O-])/C(=C\c1ccc2c(c1)OCO2)Cc1ccc2c(c1)OCO2`, the Activity was “Active”.

System: not listed separately
Experiment: Induction of apoptosis in human chemosensitive MUTU-I cells assessed as accumulation at pre-G1 phase at 10 uM by propidium iodide FACS analysis
Type: functional
Conditions: not given
Summary of the method: (§5)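 750,000 MUTU-I cells per sample treated for the stated time, then harvested (300 ×g, 5 min), washed in ice-cold PBS and fixed overnight at 4 °C in 70% ethanol. Stained with RNase A and propidium iodide, 30 min at 37 °C in the dark. Flow cytometry counted 10,000 gated cells for cell-cycle phases. Taxol 10 µM as positive control.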
For `O=[N+]([O-])/C(=C\c1ccc2c(c1)OCO2)Cc1ccc2c(c1)OCO2`, the Activity was 30%.

System: not listed separately
Experiment: Antiproliferative activity against human chemosensitive MUTU-I cells after 24 hrs Alamar blue assay
Type: functional, cell-based
Conditions: not given
Summary of the method: as §3
With `CSc1ccc(CC(Cc2ccc(SC)cc2)NC(C)=O)cc1` the EC50 was 158 µM.
`CSc1ccc(CC(N)Cc2ccc(SC)cc2)cc1` gave an EC50 of 12.6 µM.
In the case of `O=[N+]([O-])/C(=C\c1ccc2c(c1)OCO2)Cc1ccc2c(c1)OCO2`, the EC50 is reported as 3.16 µM.

System: MUTU-I
Experiment: Induction of apoptosis in human chemosensitive MUTU-I cells assessed as induction of PARP cleavage at 10 uM after 8 hrs
Type: functional, cell-based
Conditions: not given
Summary of the method: (§6)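 PARP cleavage by Western blot: 5x10^6 cells pelleted (500 ×g, 5 min), washed, and lysed in Laemmli buffer with protease inhibitors. Lysates run on 8% SDS-PAGE, transferred to PVDF, and probed with anti-PARP detecting full-length 113 kDa and cleaved 85 kDa forms. HRP secondary antibody, chemiluminescence detection.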
With `O=[N+]([O-])/C(=C\c1ccc2c(c1)OCO2)Cc1ccc2c(c1)OCO2` the Activity was “Active”.

System: MUTU-I
Experiment: Induction of apoptosis in human chemosensitive MUTU-I cells assessed as accumulation at G2/M phase after 2 to 8 hrs by propidium iodide FACS analysis relative to taxol
Type: functional, cell-based
Conditions: not given
Summary of the method: as §5
With `O=[N+]([O-])/C(=C\c1ccc2c(c1)OCO2)Cc1ccc2c(c1)OCO2` the Activity was “Active”.

System: MUTU-I
Experiment: Induction of apoptosis in human chemosensitive MUTU-I cells assessed as chromatin condensation and membrane bledding at 10 uM after 8 hrs
Type: functional, cell-based
Conditions: not given
Summary of the method: as §4
For `O=[N+]([O-])/C(=C\c1ccc2c(c1)OCO2)Cc1ccc2c(c1)OCO2`, the Activity was “Active”.

Biological target: T1, Sodium-dependent serotonin transporter
Experiment: Inhibition of [3H]-serotonin reuptake at human SERT expressed in HEK293 cells after 15 to 20 mins by fluorescence neurotransmitter transporter assay
Type: cell-based
Conditions: not given
Target sequence in this assay (P31645 whole entry): as the sequence (P31645 whole entry, looked up) above
`CSc1ccc(CC(N)Cc2ccc(SC)cc2)cc1` showed an IC50 of 2.5 µM.
Work on `CNC(C)Cc1ccc2c(c1)OCO2` (configuration not stated) [MIDOMAFETAMINE] yielded an IC50 of 1.1 µM.

System: DG-75
Experiment: Cytotoxicity against human chemoresistant DG75 cells expressing SERT assessed as decrease in cell viability 10 or 50 uM after 72 hrs Alamar blue assay
Type: functional, cell-based
Conditions: DG-75, 72 h
Summary of the method: as §2
For `CSc1ccc(CC(Cc2ccc(SC)cc2)NC(C)=O)cc1`, the EC50 was 3980 µM.
Molecule `CSc1ccc(CC(N)Cc2ccc(SC)cc2)cc1` has an EC50 of 25.1 µM.
With `O=[N+]([O-])/C(=C\c1ccc2c(c1)OCO2)Cc1ccc2c(c1)OCO2` the EC50 was 1 µM.
Molecule `CC(=O)NC(Cc1ccc2c(c1)OCO2)Cc1ccc2c(c1)OCO2` has an EC50 of 1260 µM.
`CNC(C)Cc1ccc2c(c1)OCO2` (configuration not stated) [MIDOMAFETAMINE] gave an EC50 of 31.6 µM.

System: DG-75
Experiment: Antiproliferative activity against human DG75 cells after 24 hrs Alamar blue assay
Type: functional, cell-based
Conditions: DG-75, 24 h
Summary of the method: as §3
With `CSc1ccc(CC(Cc2ccc(SC)cc2)NC(C)=O)cc1` the EC50 was 398 µM.
For `CSc1ccc(CC(N)Cc2ccc(SC)cc2)cc1`, the EC50 was 25.1 µM.
With `O=[N+]([O-])/C(=C\c1ccc2c(c1)OCO2)Cc1ccc2c(c1)OCO2` the EC50 was 50.1 µM.

System: MUTU-I
Experiment: Induction of apoptosis in human chemosensitive MUTU-I cells assessed as induction of PARP cleavage at 10 uM after 4 hrs
Type: functional, cell-based
Conditions: not given
Summary of the method: as §6
With `O=[N+]([O-])/C(=C\c1ccc2c(c1)OCO2)Cc1ccc2c(c1)OCO2` the Activity was “Active”.

System: HEK293
Experiment: Cytotoxicity against human HEK293 cells assessed as decrease in cell viability after 48 hrs neutral red dye assay
Type: functional, cell-based
Conditions: HEK293, 48 h
Summary of the method: as §1
For `CSc1ccc(CC(N)Cc2ccc(SC)cc2)cc1`, the EC50 was 20 µM.
In the case of `O=[N+]([O-])/C(=C\c1ccc2c(c1)OCO2)Cc1ccc2c(c1)OCO2`, the EC50 is reported as 7.94 µM.
For `CC(=O)NC(Cc1ccc2c(c1)OCO2)Cc1ccc2c(c1)OCO2`, the EC50 was 3980 µM.
For `CNC(C)Cc1ccc2c(c1)OCO2` (configuration not stated) [MIDOMAFETAMINE], the EC50 was 251 µM.

System: MUTU-I
Experiment: Induction of apoptosis in human chemosensitive MUTU-I cells assessed as caspase 3/7 activation at 10 uM after 5 hrs
Type: functional, cell-based
Conditions: not given
Summary of the method: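 Caspase 3/7 activity by homogeneous fluorogenic kit: 0.5x10^5 cells exposed to compound (10 µM) for 5 h, then 100 µl Z-DEVD-R110 substrate added. After 2 h, cleaved substrate measured at 521 nm (excitation 499 nm).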
With `O=[N+]([O-])/C(=C\c1ccc2c(c1)OCO2)Cc1ccc2c(c1)OCO2` the Activity was “Active”.
